Assay results from ChEMBL document CHEMBL1145100, “Structure-activity relationship of imidazo[1,2-a]pyridines as ligands for detecting beta-amyloid plaques in the brain” (J Med Chem, 2003).

Legend:
Mus musculus [1] = assay: Biodistribution of radioactivity in normal mice (ICR) lung after 2 hours of intravenous injection of [125I]-16(IMPY); assay type: ADME, organism-based; conditions: in vivo
In short: (§1)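 Male ICR mice, 2-3 months old, 20-30 g, under ether anesthesia, given 0.15 mL of 0.1% bovine serum albumin solution containing the [125I] tracer into the tail vein. Killed by cardiac excision at set times after injection. Organs removed and weighed, then gamma-counted. % dose per organ computed against diluted aliquots of the injected material.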

Mus musculus [2] = assay: Biodistribution of radioactivity in normal mice (ICR) liver after 24 hours of intravenous injection of [125I]-16(IMPY); assay type: ADME, organism-based; conditions: in vivo; in short: as §1
Mus musculus [3] = assay: Biodistribution of radioactivity in normal mice (ICR) skin after 2 hours of intravenous injection of [125I]-16(IMPY); assay type: ADME, organism-based, Zone of skin; conditions: in vivo; in short: as §1
Mus musculus [4] = assay: Biodistribution of radioactivity in normal mice (ICR) heart after 2 hours of intravenous injection of [125I]-16(IMPY); assay type: ADME, organism-based; conditions: in vivo; in short: as §1
Mus musculus [5] = assay: Biodistribution of radioactivity in normal mice (ICR) lung after 2 minutes of intravenous injection of [125I]-16(IMPY); assay type: ADME, organism-based; conditions: in vivo; in short: as §1
Mus musculus [6] = assay: Biodistribution of radioactivity in normal mice (ICR) brain after 30 minutes of intravenous injection of [125I]-16(IMPY); assay type: ADME, organism-based; conditions: in vivo, 0.5 h; in short: as §1
Mus musculus [7] = assay: Biodistribution of radioactivity in normal mice (ICR) kidney after 6 hours of intravenous injection of [125I]-16(IMPY); assay type: ADME, organism-based; conditions: in vivo; in short: as §1
Mus musculus [8] = assay: Biodistribution of radioactivity in normal mice (ICR) spleen after 2 hours of intravenous injection of [125I]-16(IMPY); assay type: ADME, organism-based; conditions: in vivo; in short: as §1
Mus musculus [9] = assay: Biodistribution of radioactivity in normal mice (ICR) heart after 2 minutes of intravenous injection of [125I]-16(IMPY); assay type: ADME, organism-based; conditions: in vivo; in short: as §1
Mus musculus [10] = assay: Biodistribution of radioactivity in normal mice (ICR) heart after 24 hours of intravenous injection of [125I]-16(IMPY); assay type: ADME, organism-based; conditions: in vivo; in short: as §1
Mus musculus [11] = assay: Biodistribution of radioactivity in normal mice (ICR) kidney after 30 minutes of intravenous injection of [125I]-16(IMPY); assay type: ADME, organism-based; conditions: in vivo, 0.5 h; in short: as §1
Mus musculus [12] = assay: Biodistribution of radioactivity in normal mice (ICR) muscle after 2 minutes of intravenous injection of [125I]-16(IMPY); assay type: ADME, organism-based, Muscle tissue; conditions: in vivo; in short: as §1
Mus musculus [13] = assay: Biodistribution of radioactivity in normal mice (ICR) muscle after 30 minutes of intravenous injection of [125I]-16(IMPY); assay type: ADME, organism-based, Muscle tissue; conditions: in vivo, 0.5 h; in short: as §1
Mus musculus [14] = assay: Biodistribution of radioactivity in normal mice blood after 24 hours of intravenous injection of [125I]-16(IMPY); assay type: ADME, organism-based; conditions: in vivo
In short: (§2)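 Male ICR mice (2-3 months old, 20-30 g) under ether anesthesia; 0.15 mL of 0.1% bovine serum albumin solution containing the iodine-125 tracer injected into the tail vein. Mice killed by cardiac excision at set times. Organs removed, weighed and gamma-counted. Percent dose per organ derived against diluted aliquots of the injectate.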

Mus musculus [15] = assay: Biodistribution of radioactivity in normal mice blood after 30 minutes of intravenous injection of [125I]-16(IMPY); assay type: ADME, organism-based; conditions: in vivo, 0.5 h; in short: as §2
Mus musculus [16] = assay: Biodistribution of radioactivity in normal mice (ICR) muscle after 2 hours of intravenous injection of [125I]-16(IMPY); assay type: ADME, organism-based, Muscle tissue; conditions: in vivo; in short: as §1
Mus musculus [17] = assay: Biodistribution of radioactivity in normal mice blood after 1 hour of intravenous injection of [125I]-16(IMPY); assay type: ADME, organism-based; conditions: in vivo; in short: as §1
Mus musculus [18] = assay: Biodistribution of radioactivity in normal mice (ICR) liver after 30 minutes of intravenous injection of [125I]-16(IMPY); assay type: ADME, organism-based; conditions: in vivo, 0.5 h; in short: as §1
Mus musculus [19] = assay: Biodistribution of radioactivity in normal mice (ICR) skin after 6 hours of intravenous injection of [125I]-16(IMPY); assay type: ADME, organism-based, Zone of skin; conditions: in vivo; in short: as §1
Mus musculus [20] = assay: Biodistribution of radioactivity in normal mice (ICR) lung after 1 hour of intravenous injection of [125I]-16(IMPY); assay type: ADME, organism-based; conditions: in vivo; in short: as §1
Mus musculus [21] = assay: Biodistribution of radioactivity in normal mice (ICR) heart after 6 hours of intravenous injection of [125I]-16(IMPY); assay type: ADME, organism-based; conditions: in vivo; in short: as §1
Mus musculus [22] = assay: Biodistribution of radioactivity in normal mice (ICR) liver after 6 hours of intravenous injection of [125I]-16(IMPY); assay type: ADME, organism-based; conditions: in vivo; in short: as §1
Mus musculus [23] = assay: Biodistribution of radioactivity in normal mice (ICR) muscle after 6 hours of intravenous injection of [125I]-16(IMPY); assay type: ADME, organism-based, Muscle tissue; conditions: in vivo; in short: as §1
Mus musculus [24] = assay: Biodistribution of radioactivity in normal mice (ICR) kidney after 2 minutes of intravenous injection of [125I]-16(IMPY); assay type: ADME, organism-based; conditions: in vivo; in short: as §1
Mus musculus [25] = assay: Biodistribution of radioactivity in normal mice (ICR) kidney after 2 hours of intravenous injection of [125I]-16(IMPY); assay type: ADME, organism-based; conditions: in vivo; in short: as §1
Mus musculus [26] = assay: Biodistribution of radioactivity in normal mice (ICR) lung after 6 hours of intravenous injection of [125I]-16(IMPY); assay type: ADME, organism-based; conditions: in vivo; in short: as §1
Mus musculus [27] = assay: Biodistribution of radioactivity in normal mice (ICR) muscle after 1 hr of intravenous injection of [125I]-16(IMPY); assay type: ADME, organism-based, Muscle tissue; conditions: in vivo; in short: as §1

For `CN(C)c1ccc(-c2cn3cc(I)ccc3n2)cc1`, the Dose/organ (Mus musculus [1]) was 0.2%, the Dose/organ (Mus musculus [2]) was 0.61% and the Dose/organ (Mus musculus [3]) was 3.14%. The Dose/organ (Mus musculus [4]) was 0.08%, the Dose/organ (Mus musculus [5]) was 1.56% and the Dose/organ (Mus musculus [6]) was 0.26%. For the same molecule, the Dose/organ (Mus musculus [7]) was 0.25%, the Dose/organ (Mus musculus [8]) was 0.05% and the Dose/organ (Mus musculus [9]) was 0.79%. It also gave a Dose/organ (Mus musculus [10]) of 0.01%, a Dose/organ (Mus musculus [11]) of 1.51% and a Dose/organ (Mus musculus [12]) of 13.8%. The Dose/organ (Mus musculus [13]) was 6.08%, the Dose/organ (Mus musculus [14]) was 0.18% and the Dose/organ (Mus musculus [15]) was 2.44%. For the same molecule, the Dose/organ (Mus musculus [16]) was 2.96%, the Dose/organ (Mus musculus [17]) was 2.5% and the Dose/organ (Mus musculus [18]) was 6.32%. It also gave a Dose/organ (Mus musculus [19]) of 2.19%, a Dose/organ (Mus musculus [20]) of 0.34% and a Dose/organ (Mus musculus [21]) of 0.04%. It also gave a Dose/organ (Mus musculus [22]) of 1.54%, a Dose/organ (Mus musculus [23]) of 1.46% and a Dose/organ (Mus musculus [24]) of 4.75%. For the same molecule, the Dose/organ (Mus musculus [25]) was 0.53%, the Dose/organ (Mus musculus [26]) was 0.12% and the Dose/organ (Mus musculus [27]) was 5.03%.
